Series [1] can be described thus: Drug uptake in C57BL/6NCrlCrlj mouse CSF at 10 mg/kg, po administered as single dose measured after 3 hrs by LC-MS/MS analysis. The series is classed as ADME, organism-based, Cerebrospinal fluid. To be noted: read-out: Drug uptake. The essentials:
(§1)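 Male C57BL/6NCrlCrlj mice given a single 10 mg/kg oral dose as a suspension in 0.5% aqueous methylcellulose. At 1 or 3 h, under pentobarbital anesthesia, CSF was taken from the cisterna magna and then blood from the abdominal aorta (spun to plasma). Samples were acetonitrile-precipitated with deuterated internal standard and run by LC-MS/MS. Values are mean with SEM.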

Series [2] is described as follows: Plasma protein binding in C57BL/6N mouse at 10 mg/kg, po administered as single dose by equilibrium dialysis method. The series is classed as ADME, organism-based. To be noted: read-out: PPB (converted).
The subject of series [3] is Mus musculus. Put plainly: Sleep promoting activity in C57BL/6NCrlCrlj mouse assessed as increase in REM sleep at 10 mg/kg, po administered immediately prior to beginning of dark cycle measured during first 3 hrs after drug administration by electroencephalogram/electromyogram analysis (reference value: 0.6 min). It counts as functional. The essentials: (§2)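 Male C57BL/6NCrlCrlj mice implanted with EEG/EMG electrodes were dosed orally in 10% Cremophor EL, 5% DMSO in saline just before lights-off (ZT12) and recorded from ZT12 to ZT20. Group sizes were n=6 dosed and n=7 vehicle. Stages were scored by software with blinded visual confirmation; cumulative first-3-h times are mean with SEM. Dunnett's test was run after one-way ANOVA.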

The test system of series [4] is Mus musculus. Put plainly: Sleep promoting activity in C57BL/6NCrlCrlj mouse assessed as increase in REM sleep at 30 mg/kg, po administered immediately prior to beginning of dark cycle measured during first 3 hrs after drug administration by electroencephalogram/electromyogram analysis (reference value: 0.6 min). The series is classed as functional. In outline: as §2

Series [5] can be described thus: Metabolic stability in human liver microsomes assessed as residual ratio at 0.1 uM after 15 mins by LC-MS analysis. It counts as ADME. The note with it: read-out: Stability. The essentials:
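Compound at 0.1 μM in 0.1% DMSO incubated with human liver microsomes (0.2 mg/mL), with or without an NADPH-generating system, for 15 min at 37 °C. Reaction stopped with acetonitrile/methanol (7:3) containing propranolol internal standard. Parent compound was measured by LC-MS; residual ratio given with NADPH relative to without.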
(In general: Microsomes from liver hold many membrane-bound enzymes, among them those of drug oxidation.)

In a further series the target is T1, Cytochrome P450 1A2 (Homo sapiens, UniProt P05177).
T1 sequence (P05177 whole entry): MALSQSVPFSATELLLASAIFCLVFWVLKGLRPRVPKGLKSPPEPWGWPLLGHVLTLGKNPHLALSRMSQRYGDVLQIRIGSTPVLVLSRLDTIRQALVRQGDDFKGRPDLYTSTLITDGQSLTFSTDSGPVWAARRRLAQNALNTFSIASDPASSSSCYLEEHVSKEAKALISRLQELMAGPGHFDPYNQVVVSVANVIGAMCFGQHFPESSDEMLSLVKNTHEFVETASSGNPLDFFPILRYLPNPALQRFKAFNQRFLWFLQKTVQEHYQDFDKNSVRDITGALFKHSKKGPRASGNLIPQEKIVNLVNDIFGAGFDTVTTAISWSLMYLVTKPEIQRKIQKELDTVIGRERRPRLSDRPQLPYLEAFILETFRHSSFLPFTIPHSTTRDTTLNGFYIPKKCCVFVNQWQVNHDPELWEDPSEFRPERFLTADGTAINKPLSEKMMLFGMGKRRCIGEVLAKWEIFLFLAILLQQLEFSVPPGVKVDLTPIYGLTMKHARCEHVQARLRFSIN
In words: Inhibition of CYP1A2 in human liver microsomes using phenacetin as susbtrate incubated for 30 mins prior to substrate addition for 10 mins by LC-MS/MS analysis. The series is classed as ADME.

The next series has as its target Cytochrome P450 2C19 (Homo sapiens, UniProt P33261). In words: Inhibition of CYP2C19 in human liver microsomes using S-mephenytoin as susbtrate incubated for 30 mins prior to substrate addition for 10 mins by LC-MS/MS analysis. It counts as ADME.
The target in series [6] is T2, Orexin/Hypocretin receptor type 1 (Homo sapiens, UniProt O43613).
T2 sequence (O43613 whole entry): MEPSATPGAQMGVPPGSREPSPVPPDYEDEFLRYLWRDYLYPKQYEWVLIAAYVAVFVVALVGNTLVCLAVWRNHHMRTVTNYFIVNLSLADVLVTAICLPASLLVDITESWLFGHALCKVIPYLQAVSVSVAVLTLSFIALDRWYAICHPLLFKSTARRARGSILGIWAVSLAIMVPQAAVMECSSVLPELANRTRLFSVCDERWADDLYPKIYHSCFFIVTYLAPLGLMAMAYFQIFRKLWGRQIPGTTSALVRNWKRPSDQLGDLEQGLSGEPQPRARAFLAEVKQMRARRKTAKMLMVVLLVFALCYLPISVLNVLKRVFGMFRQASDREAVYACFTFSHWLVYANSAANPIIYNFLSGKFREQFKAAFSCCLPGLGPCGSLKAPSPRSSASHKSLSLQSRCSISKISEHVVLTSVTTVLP
Put plainly: Binding affinity to human OX1R expressed in HEK-293 cells assessed as inhibition of orexin A-induced calcium accumulation by FLIPR assay. The series is classed as cell-based, HEK293. In outline:
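HEK-293 cells expressing human OX1R, seeded at 16000 cells/well and grown overnight at 37 °C, then loaded with Calcium 4 dye in HEPES buffer with 0.1% BSA (1 h at 37 °C, 15 min at RT). Compound was equilibrated 30 min at RT before orexin-A was added. Fluorescence read at ex 480/em 540 nm on FDSS6000; response taken as peak/baseline ratio. Orexin-A EC50 was determined in each experiment.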

Series [7] has as its system Mus musculus. Put plainly: Sleep promoting activity in C57BL/6NCrlCrlj mouse assessed as reduction in wakefulness time at 30 mg/kg, po administered immediately prior to beginning of dark cycle measured during first 3 hrs after drug administration by electroencephalogram/electromyogram analysis (reference value: 116.7 min). The series is classed as functional. In outline: as §2

Series [8] in a line: AUC (0 to infinity) in C57BL/6NCrlCrlj mouse at 1 mg/kg, iv by LC-MS/MS analysis. The series is classed as ADME, organism-based. On the set-up: dose 1 mg/kg, time infinity, route intravenous. To be noted: in vivo. The essentials: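 Male C57BL/6NCrlCrlj mice dosed intravenously at 1 mg/kg in 10% DMSO in water. Blood was taken from the tail vein at set time points and spun to plasma. Concentrations were measured by LC-MS/MS (MRM, positive mode) against a 1/x²-weighted standard curve with internal standard. Parameters came from noncompartmental analysis.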

Series [9] can be described thus: Oral bioavailability in C57BL/6NCrlCrlj mouse at 10 mg/kg by LC-MS/MS analysis. It counts as ADME, organism-based. To be noted: in vivo. The essentials: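 Oral dose of 10 mg/kg in 10% Cremophor EL, 5% DMSO in saline; intravenous reference of 1 mg/kg in 10% DMSO in water; male C57BL/6NCrlCrlj mice. Tail-vein plasma was quantified by LC-MS/MS. F% = (mean AUC0–inf po/dose po)/(mean AUC0–inf iv/dose iv) × 100.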

A short description of series [10]: Half life in C57BL/6NCrlCrlj mouse at 30 mg/kg, po by LC-MS/MS analysis. It counts as ADME, organism-based. The note with it: in vivo.
The nature of series [11]: Cmax in C57BL/6NCrlCrlj mouse at 30 mg/kg, po by LC-MS/MS analysis. It counts as ADME, organism-based. Details: dose 30 mg/kg, route oral. To be noted: in vivo.
A short description of series [12]: Oral bioavailability in C57BL/6NCrlCrlj mouse at 30 mg/kg by LC-MS/MS analysis. The series is classed as ADME, organism-based. The note with it: in vivo.
Series [13] in a line: Plasma concentration in C57BL/6NCrlCrlj mouse at 10 mg/kg, po administered as single dose measured after 1 hr by LC-MS/MS analysis. It counts as ADME, organism-based. In outline:
as §1

Chain of Cytochrome P450 2C19 (P33261 whole entry): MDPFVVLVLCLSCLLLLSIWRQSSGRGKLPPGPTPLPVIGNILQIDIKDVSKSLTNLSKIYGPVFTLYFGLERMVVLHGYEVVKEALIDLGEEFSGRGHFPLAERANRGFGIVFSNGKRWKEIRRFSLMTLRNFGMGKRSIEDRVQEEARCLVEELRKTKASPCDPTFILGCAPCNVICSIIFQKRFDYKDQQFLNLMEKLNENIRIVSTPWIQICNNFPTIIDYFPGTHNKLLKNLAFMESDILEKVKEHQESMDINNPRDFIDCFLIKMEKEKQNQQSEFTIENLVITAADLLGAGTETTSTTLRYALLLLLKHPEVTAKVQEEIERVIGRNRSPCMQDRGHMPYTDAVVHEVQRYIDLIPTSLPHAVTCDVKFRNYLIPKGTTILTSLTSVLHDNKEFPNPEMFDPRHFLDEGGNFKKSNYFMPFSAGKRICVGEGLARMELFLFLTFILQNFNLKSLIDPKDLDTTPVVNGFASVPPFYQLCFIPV

For `Cc1ncc(OC[C@@]2(c3cccc(F)c3)C[C@H]2C(=O)Nc2ccc(F)cn2)c(C)n1` [LEMBOREXANT], the concentration at 3 h in series [1] is 7.6 nM. For the same molecule, the fraction unbound in series [2] is 0.148. Further, the Time stood at 3.6 min in the series on Mus musculus [3], 9.3 min in the series on Mus musculus [4] and 75.3 min with Mus musculus [7]. In series [5], the remaining at 0.25 h, 0.1 µM stood at 90%. The IC50 at Cytochrome P450 1A2 and against Cytochrome P450 2C19 was greater than 20 µM each time. For the same molecule, the Ki in series [6] turned out to be 0.0057 µM. Further, in series [8], the AUC(0-inf) came to 1030 ng·h/mL. Besides, the bioavailability in [9] was 18.5%; in series [12] it was 13.4%. In [10], this molecule had a half-life of 1.94 h. For the same molecule, the highest concentration (Cmax) in [11] came to 961 ng/mL. The concentration at 1 h in series [13] turned out to be 633 nM.

For orientation: IC50 means the point on the concentration scale where inhibition reaches its midpoint. A higher IC50 goes with a need for much substance. Broadly, the Ki is a measure of affinity in units of concentration, obtained from inhibition or displacement. Usually AUC(0-inf) stands for total exposure, with the tail of the curve extrapolated. Low values mean less exposure, high ones more exposure. As usually defined, the bioavailability is the share of a dose that reaches the circulation, judged against a reference dose that is usually intravenous. Read a low bioavailability as little systemic uptake. Broadly, the half-life is the time needed for the level to fall by half in the phase considered. A higher half-life goes with slow decline. As usually defined, the Cmax is the peak of the concentration-time curve.

Source of the values: ChEMBL document CHEMBL3585325, “Discovery of (1R,2S)-2-{[(2,4-Dimethylpyrimidin-5-yl)oxy]methyl}-2-(3-fluorophenyl)-N-(5-fluoropyridin-2-yl)cyclopropanecarboxamide (E2006): A Potent and Efficacious Oral Orexin Receptor Antagonist” (J Med Chem, 2015).
